According to paper PMC4409664 (Cell, 2015):

Columns and labels:
Assay type in all cases: binding
STRA6 = biological target: T1, STRA6 (Homo sapiens, UniProt Q9BX79); assay: STRA6-RBP equilibrium and kinetic analysis by ELISA on STRA6+ HEK293T cells; conditions: read-out: Kd for STRA6, apo RBP^HA, 90 min at 37°C
T1 sequence (Q9BX79 1-667): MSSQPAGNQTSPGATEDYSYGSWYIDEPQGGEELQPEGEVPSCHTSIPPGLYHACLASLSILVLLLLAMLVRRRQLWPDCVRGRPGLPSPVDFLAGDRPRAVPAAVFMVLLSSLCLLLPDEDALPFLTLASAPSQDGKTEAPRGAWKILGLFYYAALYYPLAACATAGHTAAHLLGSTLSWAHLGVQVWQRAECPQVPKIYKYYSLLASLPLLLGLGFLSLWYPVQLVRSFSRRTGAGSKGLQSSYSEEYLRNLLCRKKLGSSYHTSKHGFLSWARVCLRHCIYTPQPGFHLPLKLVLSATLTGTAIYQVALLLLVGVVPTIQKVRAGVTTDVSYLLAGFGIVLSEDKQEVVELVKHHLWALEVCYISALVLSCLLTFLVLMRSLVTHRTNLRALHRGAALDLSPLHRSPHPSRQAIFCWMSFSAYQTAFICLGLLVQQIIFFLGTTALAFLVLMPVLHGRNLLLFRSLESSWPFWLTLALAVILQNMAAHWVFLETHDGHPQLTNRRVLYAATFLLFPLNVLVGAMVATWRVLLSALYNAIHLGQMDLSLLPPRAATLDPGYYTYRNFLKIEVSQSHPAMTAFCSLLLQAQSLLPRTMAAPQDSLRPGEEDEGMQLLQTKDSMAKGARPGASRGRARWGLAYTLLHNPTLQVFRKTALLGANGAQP
Procedure, shortened: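 Cells transfected with STRA6myc or vector were grown on poly-D-lysine. They were incubated 90 min at 37°C with medium containing 0–80 µg/mL apo RBP-HA and 0.5% BSA, washed in ice-cold HBSS, and bound RBP was eluted with 25 mM glycine HBSS pH 3. RBP was quantified by ELISA, with control-cell binding subtracted. Kd came from isotherms and reciprocal plots. TTR affinity was measured by SPR, running a TTR series over captured apo His-RBP.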

[1] = In vitro retinol titration by fluorescence enhancement; conditions: read-out: Kd for retinol; apo-RBP^HA, PBS, fluorescence ex 330 nm, em 460 nm
Procedure, shortened: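 Apo RBP-HA was immunopurified from serum-free HeLa conditioned medium, eluted with HA peptide, dialyzed into PBS and checked for homogeneity by gel. Equal amounts of protein (380 nM) were loaded with fresh all-trans retinol (0 to 5 µM) for 1 hr in PBS. Retinol fluorescence enhancement (ex 330, em 460 nm) was read on a microplate reader. Parallel runs used PBS with 0.1% phosphatidylcholine vesicles.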

human TTR = assay: RBP-TTR coimmunoprecipitation from HeLa conditioned media; conditions: HeLa cotransfected, HA immunoprecipitates
Procedure, shortened: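 HeLa cells cotransfected with myc-tagged TTR plus wild-type or mutant N-terminal HA-tagged human RBP plasmids. Secreted RBP complexes pulled from conditioned media with anti-HA agarose beads and washed in PBS. Western blot of immunoprecipitates probed first for TTR, then for HA.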

## serum retinol binding protein [WT]
STRA6
  Kd: 0.059 µM
[1]
  Kd: ~0.08 µM
Human TTR
  interaction with human TTR in coimmunoprecipitation: interacted strongly
